# Experimental data pooled from the literature.
# Compare with care: the assays were run in different laboratories.
# Observed: DPPH scavenging
Compound,assay,conditions,IC50
Cc1ccc(NC(=O)CSc2nc3ccccc3cc2C=Nn2c(S)nnc2-c2ccccc2)cc1,,,120 µM
CCCCCC1NCCc2cc(O)c(O)cc21 (centres unmarked),absorbance,"30 min, dark",63 µM
CCCCCCCCCCCCCCCCCCc1ccc(O)cc1,,,204 µM
O=C1O[C@H]([C@@H](O)CO)C(O)=C1O,absorbance,30 min,90.1 µM
CCOC(=O)C1=C(CCl)NC(=O)NC1c1cccc(OC)c1 (centres unmarked),,,86.7 µM
Cc1ccccc1NC(=O)CSc1nc2ccccc2cc1C=Nn1c(S)nnc1-c1ccccc1,,,131 µM
CCOC(=O)C1=C(CCl)NC(=O)NC1c1ccccc1 (centres unmarked),,,207 µM
O=c1c(O)c(-c2ccc(O)c(O)c2)oc2cc(O)cc(O)c12,,,18.6 µM
COc1cccc(C2NCCc3cc(O)c(O)cc32)c1O (centres unmarked),absorbance,"30 min, dark",6.49 µM
CCOC(=O)C1=C(CSC2=NCCS2)NC(=O)NC1c1ccc(OC)cc1 (centres unmarked),,,139 µM
O=C1O[C@H]([C@@H](O)CO)C(O)=C1O,absorbance,"30 min, dark",30.8 µM
CCOC(=O)C1=C(CSC2=NCCS2)NC(=O)NC1c1ccc(F)cc1F (centres unmarked),,,137 µM
O=C1O[C@H]([C@@H](O)CO)C(O)=C1O,,,9.1 µg/mL
CCCCCCCCCCC1NCCc2cc(O)c(O)cc21 (centres unmarked),absorbance,"30 min, dark",60.7 µM
CCOC(=O)C1=C(CCl)NC(=O)NC1c1cccc(Cl)c1 (centres unmarked),,,104 µM
C=C(C)[C@@H]1CC[C@]2(C)CC[C@]3(C)[C@H](CC[C@@H]4[C@@]5(C)CC[C@H](O)C(C)(C)[C@@H]5CC[C@]43C)[C@@H]12,absorbance,,18.6 µg/mL
COc1cc(C2NCCc3cc(O)c(O)cc32)cc(OC)c1O (centres unmarked),absorbance,"30 min, dark",11.2 µM
O=C(O[C@@H]1COC(=O)c2cc(O)c(O)c(O)c2-c2c(cc(O)c(O)c2O)C(=O)O[C@H]1[C@@H]1OC(=O)c2cc(O)c(O)c(O)c2-c2c(O)c(O)c(O)c3c2C(=O)O[C@H]1[C@@H]3O)c1cc(O)c(O)c(O)c1,absorbance,,5.37 µg/mL
CCOC(=O)C1=C(CCl)NC(=O)NC1c1cccc(F)c1 (centres unmarked),,,179 µM
CCCCCCCCCCCCCCCC1NCCc2cc(O)c(O)cc21 (centres unmarked),absorbance,"30 min, dark",37.3 µM
